According to ChEMBL document CHEMBL1782042, “Efficient microwave-assisted synthesis and antitumor activity of novel 4,4'-methylenebis[2-(3-aryl-4,5-dihydro-1H-pyrazol-5-yl)phenols]” (Eur J Med Chem, 2011):

Assays:
Malme-3M = test: Anticancer activity against human MALME-3M cells after 48 hrs by sulforhodamine B assay; type: functional
Outline: (§1)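 NCI 60-cell-line in vitro screen, second stage: five concentration levels (100, 10, 1.0, 0.1 and 0.01 μM) with 48 h continuous drug exposure. Cell growth was estimated by sulforhodamine B protein staining. GI50 is the drug concentration that gives a 50% reduction in net protein increase relative to control cells over the incubation.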

CAKI-1 = test: Cytotoxicity against human Caki1 cells; type: cell-based
Outline: (§2)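 NCI 60 human tumour cell line screen, second stage at five concentrations (100, 10, 1.0, 0.1 and 0.01 μM). Continuous drug exposure for 48 h, with cell growth estimated by sulforhodamine B protein staining. GI50 is the drug concentration giving a 50% reduction in net protein increase relative to control cells over the incubation.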

PC-3 [1] = test: Anticancer activity against human PC3 cells after 48 hrs by sulforhodamine B assay; type: functional; settings: PC-3, 48 h; outline: as §1
NCI-H23 [2] = test: Anticancer activity against human NCI-H23 cells after 48 hrs by sulforhodamine B assay; type: functional; settings: NCI-H23, 48 h; outline: as §1
SK-MEL-2 [3] = test: Cytotoxicity against human SK-MEL-2 cells; type: cell-based; outline: as §2
HCT-15 = test: Cytotoxicity against human HCT15 cells; type: cell-based; outline: as §2
M14 = test: Anticancer activity against human M14 cells after 48 hrs by sulforhodamine B assay; type: functional; settings: M14, 48 h; outline: as §1
Hs-578T = test: Anticancer activity against human Hs578T cells after 48 hrs by sulforhodamine B assay; type: functional; outline: as §1
OVCAR-8 = test: Cytotoxicity against human OVCAR8 cells; type: cell-based; outline: as §2
MOLT-4 = test: Cytotoxicity against human MOLT4 cells; type: cell-based; outline: as §2
PC-3 [4] = test: Cytotoxicity against human PC3 cells; type: cell-based; outline: as §2
NCI-H522 = test: Anticancer activity against human NCI-H522 cells after 48 hrs by sulforhodamine B assay; type: functional; settings: NCI-H522, 48 h; outline: as §1
SK-MEL-28 = test: Cytotoxicity against human SK-MEL-28 cells; type: cell-based; outline: as §2
HOP-92 [5] = test: Cytotoxicity against human HOP92 cells; type: cell-based; outline: as §2
ACHN = test: Cytotoxicity against human ACHN cells; type: cell-based; outline: as §2
MCF7 = test: Anticancer activity against human MCF7 cells after 48 hrs by sulforhodamine B assay; type: functional; settings: MCF7, 48 h; outline: as §1
K562 = test: Cytotoxicity against human K562 cells; type: cell-based; outline: as §2
SK-MEL-5 [6] = test: Anticancer activity against human SK-MEL-5 cells after 48 hrs by sulforhodamine B assay; type: functional; settings: SK-MEL-5, 48 h; outline: as §1
SF-539 [7] = test: Anticancer activity against human SF539 cells after 48 hrs by sulforhodamine B assay; type: functional; settings: SF-539, 48 h; outline: as §1
HOP-92 [8] = test: Anticancer activity against human HOP92 cells after 48 hrs by sulforhodamine B assay; type: functional; settings: HOP-92, 48 h; outline: as §1
NCI-H322M [9] = test: Anticancer activity against human NCI-H322M cells after 48 hrs by sulforhodamine B assay; type: functional; outline: as §1
SNB-19 = test: Cytotoxicity against human SNB19 cells; type: cell-based
Outline: (§3)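 NCI 60 human tumour cell line screen; five concentration levels (100, 10, 1.0, 0.1 and 0.01 μM), 48 h continuous drug exposure. Cell growth estimated by sulforhodamine B (SRB) protein staining. GI50 taken as the drug concentration giving a 50% reduction in net protein increase relative to control cells over the incubation.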

A549 = test: Anticancer activity against human A549 cells after 48 hrs by sulforhodamine B assay; type: functional; settings: A549, 48 h; outline: as §1
SK-MEL-5 [10] = test: Cytotoxicity against human SK-MEL-5 cells; type: cell-based; outline: as §2
TK-10 = test: Anticancer activity against human TK10 cells after 48 hrs by sulforhodamine B assay; type: functional; settings: TK-10, 48 h
Outline: (§4)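 NCI 60-cell-line screen, second stage. Five concentration levels (100, 10, 1.0, 0.1 and 0.01 μM), 48 h continuous drug exposure. Cell growth was estimated by sulforhodamine B protein staining. GI50 is the concentration giving a 50% reduction in net protein increase relative to control cells over the drug incubation. Compounds entered this stage after an earlier single-dose screen.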

SN12C = test: Cytotoxicity against human SN12C cells; type: cell-based; outline: as §3
NCI-H322M [11] = test: Cytotoxicity against human NCI-H322M cells; type: cell-based; outline: as §2
SW-620 [12] = test: Anticancer activity against human SW620 cells after 48 hrs by sulforhodamine B assay; type: functional; settings: SW-620, 48 h; outline: as §4
SW-620 [13] = test: Cytotoxicity against human SW620 cells; type: cell-based; outline: as §3
U-251 = test: Cytotoxicity against human U251 cells; type: cell-based; outline: as §3
SF-295 = test: Cytotoxicity against human SF295 cells; type: cell-based; outline: as §2
UO-31 [14] = test: Anticancer activity against human UO31 cells after 48 hrs by sulforhodamine B assay; type: functional; settings: UO-31, 48 h; outline: as §4
UACC-62 [15] = test: Anticancer activity against human UACC62 cells after 48 hrs by sulforhodamine B assay; type: functional; settings: UACC-62, 48 h; outline: as §4
A498 [16] = test: Anticancer activity against human A498 cells after 48 hrs by sulforhodamine B assay; type: functional; settings: A498, 48 h; outline: as §1
OVCAR-3 = test: Anticancer activity against human OVCAR3 cells after 48 hrs by sulforhodamine B assay; type: functional; settings: OVCAR-3, 48 h; outline: as §1
KM12 = test: Cytotoxicity against human KM12 cells; type: cell-based; outline: as §2
UO-31 [17] = test: Cytotoxicity against human UO31 cells; type: cell-based; outline: as §3
MDA-MB-435 = test: Cytotoxicity against human MDA-MB-435 cells; type: cell-based; outline: as §2
A498 [18] = test: Cytotoxicity against human A498 cells; type: cell-based; outline: as §2
NCI-H23 [19] = test: Cytotoxicity against human NCI-H23 cells; type: cell-based; outline: as §2
EKVX = test: Anticancer activity against human EKVX cells after 48 hrs by sulforhodamine B assay; type: functional; outline: as §1
RPMI-8226 = test: Cytotoxicity against human RPMI8226 cells; type: cell-based; outline: as §2
COLO 205 = test: Anticancer activity against human COLO205 cells after 48 hrs by sulforhodamine B assay; type: functional; settings: COLO 205, 48 h; outline: as §1
HL-60(TB) [20] = test: Anticancer activity against human HL-60(TB) cells after 48 hrs by sulforhodamine B assay; type: functional; settings: HL-60, 48 h; outline: as §2
MDA-MB-468 [21] = test: Cytotoxicity against human MDA-MB-468 cells; type: cell-based; outline: as §2
SF-539 [22] = test: Cytotoxicity against human SF539 cells; type: cell-based; outline: as §2
NCI/ADR-RES = test: Cytotoxicity against human NCI/ADR-RES cells; type: cell-based; outline: as §2
MDA-MB-231 [23] = test: Anticancer activity against human MDA-MB-231 cells after 48 hrs by sulforhodamine B assay; type: functional; settings: MDA-MB-231, 48 h; outline: as §1
SK-MEL-2 [24] = test: Anticancer activity against human SK-MEL-2 cells after 48 hrs by sulforhodamine B assay; type: functional; settings: SK-MEL-2, 48 h; outline: as §1
HL-60(TB) [25] = test: Cytotoxicity against human HL-60(TB) cells; type: cell-based; outline: as §2
OVCAR-5 = test: Cytotoxicity against human OVCAR5 cells; type: cell-based; outline: as §2
MDA-MB-468 [26] = test: Anticancer activity against human MDA-MB-468 cells after 48 hrs by sulforhodamine B assay; type: functional; settings: MDA-MB-468, 48 h; outline: as §1
UACC-257 = test: Cytotoxicity against human UACC257 cells; type: cell-based; outline: as §3
MDA-MB-231 [27] = test: Cytotoxicity against human MDA-MB-231 cells; type: cell-based; outline: as §2
SNB-75 = test: Anticancer activity against human SNB75 cells after 48 hrs by sulforhodamine B assay; type: functional; settings: SNB-75, 48 h; outline: as §4
UACC-62 [28] = test: Cytotoxicity against human UACC62 cells; type: cell-based; outline: as §3

SMILES: Oc1ccc(Cc2ccc(O)c(C3CC(c4ccc(Cl)cc4)=NN3)c2)cc1C1CC(c2ccc(Cl)cc2)=NN1 (stereo unspecified)
- GI50 (Malme-3M): 5.08 µM
- LC50 (CAKI-1): > 100 µM
- GI50 (PC-3 [1]): 3.32 µM
- GI50 (NCI-H23 [2]): 3.3 µM
- LC50 (SK-MEL-2 [3]): 85.5 µM
- LC50 (HCT-15): > 100 µM
- GI50 (M14): 4.45 µM
- GI50 (Hs-578T): 2.76 µM
- LC50 (OVCAR-8): > 100 µM
- LC50 (MOLT-4): > 100 µM
- LC50 (PC-3 [4]): > 100 µM
- GI50 (NCI-H522): 2.95 µM
- LC50 (SK-MEL-28): > 100 µM
- LC50 (HOP-92 [5]): > 100 µM
- LC50 (ACHN): > 100 µM
- GI50 (MCF7): 3.04 µM
- LC50 (K562): > 100 µM
- GI50 (SK-MEL-5 [6]): 3.36 µM
- GI50 (SF-539 [7]): 5.82 µM
- GI50 (HOP-92 [8]): 3.39 µM
- GI50 (NCI-H322M [9]): 4.17 µM
- LC50 (SNB-19): > 100 µM
- GI50 (A549): 2.45 µM
- LC50 (SK-MEL-5 [10]): 36.7 µM
- GI50 (TK-10): 5.34 µM
- LC50 (SN12C): > 100 µM
- LC50 (NCI-H322M [11]): > 100 µM
- GI50 (SW-620 [12]): 3.29 µM
- LC50 (SW-620 [13]): > 100 µM
- LC50 (U-251): > 100 µM
- LC50 (SF-295): > 100 µM
- GI50 (UO-31 [14]): 3.04 µM
- GI50 (UACC-62 [15]): 3.16 µM
- GI50 (A498 [16]): 5.37 µM
- GI50 (OVCAR-3): 2.59 µM
- LC50 (KM12): > 100 µM
- LC50 (UO-31 [17]): > 100 µM
- LC50 (MDA-MB-435): > 100 µM
- LC50 (A498 [18]): > 100 µM
- LC50 (NCI-H23 [19]): > 100 µM
- GI50 (EKVX): 2.77 µM
- LC50 (RPMI-8226): > 100 µM
- GI50 (COLO 205): 5.44 µM
- GI50 (HL-60(TB) [20]): 2.66 µM
- LC50 (MDA-MB-468 [21]): > 100 µM
- LC50 (SF-539 [22]): > 100 µM
- LC50 (NCI/ADR-RES): > 100 µM
- GI50 (MDA-MB-231 [23]): 2.65 µM
- GI50 (SK-MEL-2 [24]): 3.23 µM
- LC50 (HL-60(TB) [25]): > 100 µM
- LC50 (OVCAR-5): > 100 µM
- GI50 (MDA-MB-468 [26]): 3.5 µM
- LC50 (UACC-257): > 100 µM
- LC50 (MDA-MB-231 [27]): > 100 µM
- GI50 (SNB-75): 4.26 µM
- LC50 (UACC-62 [28]): 43.6 µM
